Test results: ChEMBL document CHEMBL4477204, “Tetrahydroisoquinoline-Derived Urea and 2,5-Diketopiperazine Derivatives as Selective Antagonists of the Transient Receptor Potential Melastatin 8 (TRPM8) Channel Receptor and Antiprostate Cancer Agents” (J Med Chem, 2016)
Active and inactive are the calls of the source. No cut-off for these calls is given here.

Legend:
Type in all cases: cell-based
[1] = biological target: Transient receptor potential cation channel subfamily A member 1 (Rattus norvegicus) (UniProt Q6RI86); experiment: Antagonist activity at recombinant rat TRPA1 expressed in HEK293 cells assessed as inhibition of AITC-induced intracellular calcium accumulation up to 10 uM preincubated for 5 mins followed by AITC addition by Fluo-4-AM probe-based spectrofluorimetric assay
Procedure, shortened: (§1)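 HEK-293 cells stably expressing the listed TRP channel (human TRPV1; rat TRPM8, TRPA1, TRPV2, TRPV3 or TRPV4) were Fluo-4-AM loaded (4 µM, 1 h, 25 °C) and suspended in Tyrode's buffer pH 7.4. Compound was added 5 min before agonist: icilin 0.25 µM (TRPM8), capsaicin 0.1 µM (TRPV1), AITC 100 µM (TRPA1), LPC 3 µM (TRPV2), thymol 100 µM (TRPV3), 4α-PDD 1 µM (TRPV4). Agonist alone was taken as 100%. IC50 from sigmoidal fit, at least triplicate.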

[2] = biological target: T1, Transient receptor potential cation channel subfamily V member 1 (Homo sapiens, UniProt Q8NER1); experiment: Antagonist activity at recombinant human TRPV1 expressed in HEK293 cells assessed as inhibition of capsaicin-induced intracellular calcium accumulation preincubated for 5 mins followed by capsaicin addition by Fluo-4-AM probe-based spectrofluorimetric assay; procedure, shortened: as §1
[3] = biological target: T2, Heat sensitive channel TRPV3 (Rattus norvegicus, UniProt Q4QYD9); experiment: Antagonist activity at recombinant rat TRPV3 expressed in HEK293 cells assessed as inhibition of thymol-induced intracellular calcium accumulation preincubated for 5 mins followed by thymol addition by Fluo-4-AM probe-based spectrofluorimetric assay; procedure, shortened: as §1
T2 sequence (Q4QYD9 whole entry): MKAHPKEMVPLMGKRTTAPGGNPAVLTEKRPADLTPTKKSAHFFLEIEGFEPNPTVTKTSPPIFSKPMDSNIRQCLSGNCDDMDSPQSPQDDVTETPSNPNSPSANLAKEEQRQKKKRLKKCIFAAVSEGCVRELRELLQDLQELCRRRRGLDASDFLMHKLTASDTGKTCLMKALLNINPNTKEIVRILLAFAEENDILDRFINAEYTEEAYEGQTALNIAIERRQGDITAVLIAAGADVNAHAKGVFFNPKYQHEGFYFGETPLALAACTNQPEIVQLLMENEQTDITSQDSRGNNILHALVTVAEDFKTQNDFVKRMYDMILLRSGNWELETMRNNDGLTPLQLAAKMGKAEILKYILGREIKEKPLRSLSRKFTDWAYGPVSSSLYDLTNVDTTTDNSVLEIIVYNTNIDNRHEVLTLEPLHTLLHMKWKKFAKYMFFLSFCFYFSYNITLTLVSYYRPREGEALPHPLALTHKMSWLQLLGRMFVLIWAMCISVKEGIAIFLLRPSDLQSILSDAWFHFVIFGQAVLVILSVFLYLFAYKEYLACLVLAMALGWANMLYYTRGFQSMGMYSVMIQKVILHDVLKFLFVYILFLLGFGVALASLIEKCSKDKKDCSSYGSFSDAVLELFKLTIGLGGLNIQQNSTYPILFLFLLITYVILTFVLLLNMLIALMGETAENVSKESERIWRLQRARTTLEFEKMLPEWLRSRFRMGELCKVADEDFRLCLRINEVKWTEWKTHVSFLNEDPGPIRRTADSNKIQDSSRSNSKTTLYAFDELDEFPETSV

[4] = biological target: T3, Transient receptor potential cation channel subfamily V member 2 (Rattus norvegicus) (UniProt Q9WUD2); experiment: Antagonist activity at recombinant rat TRPV2 expressed in HEK293 cells assessed as inhibition of LPC-induced intracellular calcium accumulation up to 10 uM preincubated for 5 mins followed by LPC addition by Fluo-4-AM probe-based spectrofluorimetric assay; procedure, shortened: as §1
T3 sequence (whole entry): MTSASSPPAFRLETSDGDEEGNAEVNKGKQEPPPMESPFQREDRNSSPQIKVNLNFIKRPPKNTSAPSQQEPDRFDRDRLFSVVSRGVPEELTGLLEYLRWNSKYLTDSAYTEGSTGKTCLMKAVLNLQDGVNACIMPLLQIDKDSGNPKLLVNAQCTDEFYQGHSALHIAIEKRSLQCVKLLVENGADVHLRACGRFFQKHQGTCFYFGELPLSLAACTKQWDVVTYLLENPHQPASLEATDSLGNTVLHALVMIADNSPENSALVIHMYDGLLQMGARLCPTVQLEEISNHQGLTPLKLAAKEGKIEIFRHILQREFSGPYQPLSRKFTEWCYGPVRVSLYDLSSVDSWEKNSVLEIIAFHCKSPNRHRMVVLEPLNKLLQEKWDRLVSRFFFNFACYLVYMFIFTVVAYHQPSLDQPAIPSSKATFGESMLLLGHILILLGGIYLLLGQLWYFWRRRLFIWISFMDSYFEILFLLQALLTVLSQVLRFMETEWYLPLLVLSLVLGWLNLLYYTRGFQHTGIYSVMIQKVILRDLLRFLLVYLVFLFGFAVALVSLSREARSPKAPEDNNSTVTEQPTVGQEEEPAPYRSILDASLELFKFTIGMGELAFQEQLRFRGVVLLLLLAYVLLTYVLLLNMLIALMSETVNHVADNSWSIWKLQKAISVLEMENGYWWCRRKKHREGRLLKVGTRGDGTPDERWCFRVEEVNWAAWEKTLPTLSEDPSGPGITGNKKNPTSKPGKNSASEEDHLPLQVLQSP

[5] = biological target: T4, Transient receptor potential cation channel subfamily V member 2 (Rattus norvegicus, UniProt Q9WUD2); experiment: Antagonist activity at recombinant rat TRPV2 expressed in HEK293 cells assessed as inhibition of LPC-induced intracellular calcium accumulation preincubated for 5 mins followed by LPC addition by Fluo-4-AM probe-based spectrofluorimetric assay; procedure, shortened: as §1
T4 sequence (Q9WUD2 whole entry): T3 sequence (whole entry)

[6] = biological target: Transient receptor potential cation channel subfamily M member 8 (Rattus norvegicus, UniProt Q8R455); experiment: Agonist activity at recombinant rat TRPM8 expressed in HEK293 cells assessed as increase in intracellular calcium accumulation by Fluo-4-AM probe-based spectrofluorimetric assay; details: hek293
Procedure, shortened: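 HEK-293 cells stably expressing rat TRPM8 were loaded with Fluo-4-AM (4 µM, 0.02% Pluronic F-127) for 1 h at 25 °C in serum-free EMEM. They were then washed and suspended in Tyrode's buffer pH 7.4 in a stirred cuvette. [Ca2+]i fluorescence (ex 488/em 516 nm) was read before and after compound addition. Wild-type HEK-293 response was subtracted. Efficacy is expressed versus 4 µM ionomycin; EC50 comes from a sigmoidal fit.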

[7] = biological target: Transient receptor potential cation channel subfamily V member 4 (Rattus norvegicus, UniProt Q9ERZ8); experiment: Antagonist activity at recombinant rat TRPV4 expressed in HEK293 cells assessed as inhibition of 4alphaPDD-induced intracellular calcium accumulation preincubated for 5 mins followed by 4alphaPDD addition by Fluo-4-AM probe-based spectrofluorimetric assay; procedure, shortened: as §1
[8] = biological target: T1, Transient receptor potential cation channel subfamily V member 1; experiment: Antagonist activity at recombinant human TRPV1 expressed in HEK293 cells assessed as inhibition of capsaicin-induced intracellular calcium accumulation up to 10 uM […] preincubated for 5 mins followed by capsaicin addition by Fluo-4-AM probe-based spectrofluorimetric assay; procedure, shortened: as §1

Transient receptor potential cation channel subfamily V member 4, sequence (Q9ERZ8 whole entry): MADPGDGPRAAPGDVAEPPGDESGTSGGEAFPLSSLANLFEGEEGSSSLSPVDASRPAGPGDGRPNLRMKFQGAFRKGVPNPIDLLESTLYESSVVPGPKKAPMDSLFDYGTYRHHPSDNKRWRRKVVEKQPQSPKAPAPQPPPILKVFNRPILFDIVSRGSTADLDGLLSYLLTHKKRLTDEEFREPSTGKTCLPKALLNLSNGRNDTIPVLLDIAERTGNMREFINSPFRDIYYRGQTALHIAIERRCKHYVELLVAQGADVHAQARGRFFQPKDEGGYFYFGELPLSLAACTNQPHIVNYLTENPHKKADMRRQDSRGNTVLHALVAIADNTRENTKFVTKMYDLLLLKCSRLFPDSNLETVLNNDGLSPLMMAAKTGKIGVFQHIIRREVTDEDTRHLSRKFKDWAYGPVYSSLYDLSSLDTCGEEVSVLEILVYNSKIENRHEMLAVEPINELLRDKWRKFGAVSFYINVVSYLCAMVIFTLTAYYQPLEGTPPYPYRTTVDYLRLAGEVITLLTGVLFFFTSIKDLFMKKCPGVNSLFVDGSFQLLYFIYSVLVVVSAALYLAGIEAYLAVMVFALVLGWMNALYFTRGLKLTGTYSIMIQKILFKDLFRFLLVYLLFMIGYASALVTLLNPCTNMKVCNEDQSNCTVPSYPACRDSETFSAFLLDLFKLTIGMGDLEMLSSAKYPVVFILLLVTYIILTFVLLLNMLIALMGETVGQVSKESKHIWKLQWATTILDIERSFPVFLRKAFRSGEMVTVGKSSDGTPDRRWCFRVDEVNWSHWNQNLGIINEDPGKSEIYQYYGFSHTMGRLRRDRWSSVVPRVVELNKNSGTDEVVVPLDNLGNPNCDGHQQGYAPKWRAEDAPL
Transient receptor potential cation channel subfamily A member 1 (Rattus norvegicus), sequence (Q6RI86 whole entry): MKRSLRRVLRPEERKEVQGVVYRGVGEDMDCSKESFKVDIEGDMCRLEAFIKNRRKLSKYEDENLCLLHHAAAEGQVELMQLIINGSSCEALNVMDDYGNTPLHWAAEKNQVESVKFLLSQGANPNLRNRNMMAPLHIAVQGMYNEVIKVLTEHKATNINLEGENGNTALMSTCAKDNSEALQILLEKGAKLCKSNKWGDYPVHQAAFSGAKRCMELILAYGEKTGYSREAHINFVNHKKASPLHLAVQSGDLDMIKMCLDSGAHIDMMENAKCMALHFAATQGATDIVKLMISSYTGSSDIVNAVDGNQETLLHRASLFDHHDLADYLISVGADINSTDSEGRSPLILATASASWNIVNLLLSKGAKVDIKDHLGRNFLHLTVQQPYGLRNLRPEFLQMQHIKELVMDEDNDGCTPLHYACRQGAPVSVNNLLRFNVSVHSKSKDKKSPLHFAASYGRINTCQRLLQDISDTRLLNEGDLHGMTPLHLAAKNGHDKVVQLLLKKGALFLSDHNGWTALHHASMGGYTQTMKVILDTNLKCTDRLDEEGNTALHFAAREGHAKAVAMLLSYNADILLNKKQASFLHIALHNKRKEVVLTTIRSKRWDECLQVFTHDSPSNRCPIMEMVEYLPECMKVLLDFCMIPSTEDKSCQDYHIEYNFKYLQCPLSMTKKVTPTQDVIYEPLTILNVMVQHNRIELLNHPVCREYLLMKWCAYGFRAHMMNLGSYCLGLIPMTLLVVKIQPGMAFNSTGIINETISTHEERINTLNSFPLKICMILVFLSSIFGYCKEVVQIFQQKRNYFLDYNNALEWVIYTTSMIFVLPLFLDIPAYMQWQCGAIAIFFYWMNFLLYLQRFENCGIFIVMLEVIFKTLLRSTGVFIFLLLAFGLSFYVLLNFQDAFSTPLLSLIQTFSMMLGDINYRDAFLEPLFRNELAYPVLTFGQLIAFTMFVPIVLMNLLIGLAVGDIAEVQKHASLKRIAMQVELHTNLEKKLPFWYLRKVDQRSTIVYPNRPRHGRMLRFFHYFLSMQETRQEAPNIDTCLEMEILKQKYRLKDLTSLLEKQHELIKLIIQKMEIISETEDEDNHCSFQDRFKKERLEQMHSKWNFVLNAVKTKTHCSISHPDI
Transient receptor potential cation channel subfamily M member 8, sequence (Q8R455 whole entry): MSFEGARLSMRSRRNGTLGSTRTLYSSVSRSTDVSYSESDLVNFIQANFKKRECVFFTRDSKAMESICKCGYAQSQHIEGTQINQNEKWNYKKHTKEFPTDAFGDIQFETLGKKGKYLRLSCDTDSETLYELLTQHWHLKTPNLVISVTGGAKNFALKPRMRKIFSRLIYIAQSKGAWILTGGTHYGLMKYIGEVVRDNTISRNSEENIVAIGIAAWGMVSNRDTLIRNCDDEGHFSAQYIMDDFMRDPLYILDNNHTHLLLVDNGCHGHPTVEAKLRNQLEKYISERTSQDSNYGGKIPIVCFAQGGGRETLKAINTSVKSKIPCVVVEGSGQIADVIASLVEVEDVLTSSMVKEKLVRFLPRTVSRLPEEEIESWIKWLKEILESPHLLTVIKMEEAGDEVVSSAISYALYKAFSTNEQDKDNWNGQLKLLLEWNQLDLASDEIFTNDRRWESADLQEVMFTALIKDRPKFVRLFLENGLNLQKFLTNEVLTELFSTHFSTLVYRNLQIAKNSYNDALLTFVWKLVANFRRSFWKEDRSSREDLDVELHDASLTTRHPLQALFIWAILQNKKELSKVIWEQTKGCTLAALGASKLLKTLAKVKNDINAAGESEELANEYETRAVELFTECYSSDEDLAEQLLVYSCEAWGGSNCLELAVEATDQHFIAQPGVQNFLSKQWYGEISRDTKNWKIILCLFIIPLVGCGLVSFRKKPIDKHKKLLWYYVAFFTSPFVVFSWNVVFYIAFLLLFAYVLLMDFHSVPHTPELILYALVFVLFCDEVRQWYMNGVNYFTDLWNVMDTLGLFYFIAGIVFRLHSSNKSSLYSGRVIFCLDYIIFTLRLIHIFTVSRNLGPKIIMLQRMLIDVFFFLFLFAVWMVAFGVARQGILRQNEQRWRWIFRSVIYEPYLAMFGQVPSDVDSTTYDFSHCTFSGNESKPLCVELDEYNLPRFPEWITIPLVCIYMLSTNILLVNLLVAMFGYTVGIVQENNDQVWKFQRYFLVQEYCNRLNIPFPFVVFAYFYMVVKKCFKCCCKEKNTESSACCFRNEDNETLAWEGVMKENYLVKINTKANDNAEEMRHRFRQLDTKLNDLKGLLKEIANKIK
T1 sequence (Q8NER1 whole entry): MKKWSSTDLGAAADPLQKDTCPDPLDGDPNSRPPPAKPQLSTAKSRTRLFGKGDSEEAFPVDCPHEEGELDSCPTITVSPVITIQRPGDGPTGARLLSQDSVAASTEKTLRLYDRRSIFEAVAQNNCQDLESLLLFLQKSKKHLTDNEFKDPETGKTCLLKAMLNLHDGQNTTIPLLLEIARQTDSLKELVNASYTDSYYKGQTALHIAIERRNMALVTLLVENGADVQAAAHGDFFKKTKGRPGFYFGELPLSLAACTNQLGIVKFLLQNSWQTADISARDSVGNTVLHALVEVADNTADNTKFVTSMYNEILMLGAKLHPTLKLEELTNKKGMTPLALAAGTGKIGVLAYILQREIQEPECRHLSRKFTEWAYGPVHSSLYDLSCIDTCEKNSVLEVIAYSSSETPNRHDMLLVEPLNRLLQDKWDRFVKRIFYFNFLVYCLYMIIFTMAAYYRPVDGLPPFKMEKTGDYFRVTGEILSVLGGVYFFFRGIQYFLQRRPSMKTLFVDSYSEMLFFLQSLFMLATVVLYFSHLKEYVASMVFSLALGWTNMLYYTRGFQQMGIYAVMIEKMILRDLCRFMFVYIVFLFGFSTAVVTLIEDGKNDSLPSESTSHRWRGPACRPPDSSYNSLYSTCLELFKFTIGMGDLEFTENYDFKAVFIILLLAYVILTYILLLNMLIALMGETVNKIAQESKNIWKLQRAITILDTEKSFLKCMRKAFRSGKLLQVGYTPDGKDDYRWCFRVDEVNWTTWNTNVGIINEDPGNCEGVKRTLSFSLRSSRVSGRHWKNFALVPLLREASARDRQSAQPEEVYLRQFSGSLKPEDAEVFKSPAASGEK

| inhibition [1] | IC50 [2] | IC50 [3] | inhibition [4] | IC50 [5] | EC50 [6] | IC50 [7] | inhibition [8] | SMILES |
| --- | --- | --- | --- | --- | --- | --- | --- | --- |
| inactive | 53 µM | > 100 µM | inactive | 51.9 µM | Not Active | 82.6 µM | inactive | COc1cc2c(cc1OC)[C@H](c1ccccc1)N(C(=O)N1CCc3cc(OC)c(OC)cc3[C@@H]1c1ccccc1)CC2 (racemic) |
| inactive | 68.9 µM | 34.3 µM | inactive | 12.4 µM | Not Active | > 100 µM | inactive | COc1cc(/C=C2\NC(=O)[C@@H]3Cc4c(OC)c(C)c(OC)c(OC)c4[C@@H](c4ccccc4)N3C2=O)c(OC)c(C)c1OC |
| inactive | 49.7 µM | > 100 µM | inactive | 54.9 µM | Not Active | 81.5 µM | inactive | COc1cc2c(cc1OC)[C@H](c1ccc(Cl)cc1)N(C(=O)N1CCc3cc(OC)c(OC)cc3[C@@H]1c1ccc(Cl)cc1)CC2 (racemic) |
| inactive | 68.5 µM | 72.9 µM | inactive | 94.3 µM | Not Active | 96.2 µM | inactive | COc1cc2c(cc1OC)[C@H](c1ccc(F)cc1)N(C(=O)N1CCc3cc(OC)c(OC)cc3[C@@H]1c1ccc(F)cc1)CC2 (racemic) |
